Results reported in ChEMBL document CHEMBL1125107, “Cephalosporin 3'-quinolone esters with a dual mode of action” (J Med Chem, 1990).
≈ marks a conversion by molar mass, not a printed value. Values belong to the molecule of their own block, whether it stands above or below them.

Columns and labels:
[1] = Evaluated for its stability in dog blood at 37 degrees Celsius as determined by HPLC analysis; type: ADME, organism-based, Canis lupus familiaris
How it was run: (§1)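 Compound solutions incubated at 37 °C, sampled at intervals; remaining starting material quantified by HPLC on PRP-1 column, UV 286 nm, mobile phase 0.01 M tetradecyltrimethylammonium bromide in 60% 0.067 M pH 7.4 phosphate buffer/40% acetonitrile; half-life reported.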

[2] = Evaluated for its stability in dog serum at 37 degrees Celsius as determined by HPLC analysis; type: ADME, organism-based, Canis lupus familiaris; how it was run: as §1
[3] = Evaluated for its stability in phosphate buffer, pH 7.4 at 37 degrees Celsius as determined by HPLC analysis; type: physicochemical; how it was run: as §1
Escherichia coli [4] = assay: Evaluated for in Vitro activity against Escherichia coli DC-O; type: functional; settings: read-out: MIC
How it was run: (§2)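 MIC by serial 2-fold dilution in Mueller-Hinton broth; results given as minimum inhibitory concentrations (nmol/mL).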

[5] = Evaluated for its stability in monkey serum at 37 degrees Celsius as determined by HPLC analysis; type: ADME, cell-free; settings: simiiformes; how it was run: as §1
[6] = Evaluated for its stability in phosphate buffer, pH 6.5 at 37 degrees Celsius as determined by HPLC analysis; type: physicochemical; how it was run: as §1
Escherichia coli [7] = assay: Evaluated for the minimum inhibitory concentration against Escherichia coli UB 1005; type: functional; how it was run: as §2
Pseudomonas aeruginosa [8] = assay: Evaluated for the minimum inhibitory concentration against Pseudomonas aeruginosa 18S/H ( Class Id beta-lactamase overproducer); type: functional; how it was run: as §2
Escherichia coli [9] = assay: Evaluated for the in vivo activity in mice against Escherichia coli 257; type: functional
Proteus vulgaris [10] = assay: Minimum inhibitory concentration against Proteus vulgaris 1028 BC (Class Ic beta-lactamase overproducer); type: functional
How it was run: (§3)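 Broth MIC determination: serial 2-fold dilutions in Mueller-Hinton broth by standard methodology; the lowest concentration inhibiting growth is reported as the MIC, in nmol/mL.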

[11] = Evaluated for its stability in rat blood at 37 degrees Celsius as determined by HPLC analysis; type: ADME, organism-based; how it was run: as §1
Streptococcus pneumoniae [12] = assay: Minimum inhibitory concentration against Streptococcus pneumoniae 6301; type: functional; how it was run: as §3
Staphylococcus aureus [13] = assay: Minimum inhibitory concentration against Staphylococcus aureus 95 (Methicillin-resistant, high-level beta-lactamase producer); type: functional
How it was run: (§4)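 Serial 2-fold broth dilution in Mueller-Hinton broth, run by standard methodology; read-out is the minimum inhibitory concentration (MIC).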

[14] = Evaluated for its stability in Mueller-Hinton broth at 37 degrees Celsius as determined by HPLC analysis; type: physicochemical; how it was run: as §1
[15] = Evaluated for its stability in rat serum at 37 degrees Celsius as determined by HPLC analysis; type: ADME, organism-based; how it was run: as §1
Streptococcus pyogenes [16] = assay: Minimum inhibitory concentration against Streptococcus pyogenes 4; type: functional; how it was run: as §3
Pseudomonas aeruginosa [17] = assay: Minimum inhibitory concentration against Pseudomonas aeruginosa ATCC 27853; type: functional; how it was run: as §3
[18] = Evaluated for its stability in human serum at 37 degrees Celsius as determined by HPLC analysis; type: ADME, organism-based; how it was run: as §1
Micrococcus luteus = assay: Evaluated for in Vitro activity against Micrococcus luteus PCI; type: functional; settings: read-out: MIC; how it was run: as §2
Streptococcus pneumoniae [19] = assay: Evaluated for in Vitro activity against Streptococcus pneumoniae 6301; type: functional; settings: read-out: MIC; how it was run: as §2
Streptococcus pyogenes [20] = assay: Evaluated for the in vivo activity in mice against streptococcus pyogenes 4; type: functional
Pseudomonas aeruginosa [21] = assay: Evaluated for the minimum inhibitory concentration against Pseudomonas aeruginosa 18S/H (Class Id beta-lactamase overproducer); type: functional; how it was run: as §2
Proteus vulgaris [22] = assay: Evaluated for the minimum inhibitory concentration against Proteus vulgaris 1028 BC (Class Ic beta-lactamase overproducer; type: functional; how it was run: as §2
Streptococcus pyogenes [23] = assay: In vitro antibacterial activity was determined against Streptococcus pyogenes 4; type: functional; how it was run: as §3
Proteus mirabilis = assay: In vitro antibacterial activity was determined against Proteus mirabilis 90; type: functional; how it was run: as §2
Staphylococcus aureus [24] = assay: In vitro antibacterial activity was determined against Staphylococcus aureus 1059B ( inducible, high level beta-lactamase producer); type: functional; how it was run: as §3
Streptococcus pneumoniae [25] = assay: In vitro antibacterial activity was determined against Streptococcus pneumoniae 6301; type: functional; how it was run: as §3
Enterobacter cloacae = assay: In vitro antibacterial activity was determined against Enterobacter cloacae P99 (Class Ia beta-lactamase overproducer); type: functional; how it was run: as §2
Staphylococcus aureus [26] = assay: In vitro antibacterial activity was determined against Staphylococcus aureus 95 (Methicillin-resistant, high-level beta-lactamase producer); type: functional; how it was run: as §4
Escherichia coli [27] = assay: In vitro antibacterial activity was determined against Escherichia coli TEM-1 (TEM-1 (class IIIa) beta-lactamase producer); type: functional; how it was run: as §2
Staphylococcus aureus [28] = assay: In vitro antibacterial activity was determined against Staphylococcus aureus 1059B (inducible, high level beta-lactamase producer); type: functional; how it was run: as §4
Citrobacter freundii = assay: In vitro antibacterial activity was determined against Citrobacter freundii BS-16; type: functional; how it was run: as §2
Enterococcus faecalis = assay: In vitro antibacterial activity was determined against Enterococcus faecalis ATCC 29212; type: functional; how it was run: as §2
Pseudomonas aeruginosa [29] = assay: In vitro antibacterial activity was determined against Pseudomonas aeruginosa 18S/H (Class Id beta-lactamase overproducer); type: functional; how it was run: as §3
Serratia marcescens = assay: In vitro antibacterial activity was determined against Serratia marcescens 1071; type: functional; how it was run: as §3
Staphylococcus aureus [30] = assay: In vitro antibacterial activity was determined against Staphylococcus aureus ATCC 29213 (inducible, low level beta-lactamase producer); type: functional; how it was run: as §4
Proteus vulgaris [31] = assay: In vitro antibacterial activity was determined against Proteus vulgaris 1028 BC (Class Ic beta-lactamase overproducer; type: functional; how it was run: as §2
Pseudomonas aeruginosa [32] = assay: Evaluated for the minimum inhibitory concentration against Pseudomonas aeruginosa ATCC 27853; type: functional; how it was run: as §2

SMILES: CO/N=C(/C(=O)N[C@@H]1C(=O)N2C(C(=O)O)=C(COC(=O)c3cn(CCF)c4c(F)c(N5CCN(C)CC5)c(F)cc4c3=O)CSC12)c1csc(N)n1 (some centres not stated)
half-life [1]: 3.4 h
half-life [2]: 3.9 h
half-life [3]: 3 h
MIC (Escherichia coli [4]): 0.299 µM (≈ 0.229 µg/mL)
half-life [5]: 5.7 h
half-life [6]: 6.9 h
MIC (Escherichia coli [7]): 0.12 µg/mL (≈ 0.157 µM)
MIC (Pseudomonas aeruginosa [8]): 4 µg/mL (≈ 5.23 µM)
ED50 (Escherichia coli [9]): 1.8 mg/kg
MIC (Proteus vulgaris [10]): 0.25 µg/mL (≈ 0.327 µM)
half-life [11]: 5.8 h
MIC (Streptococcus pneumoniae [12]): < 0.008 µg/mL
MIC (Staphylococcus aureus [13]): 2 µg/mL (≈ 2.62 µM)
half-life [14]: 3.4 h
half-life [15]: 4.5 h
MIC (Streptococcus pyogenes [16]): 0.031 µg/mL (≈ 0.0405 µM)
MIC (Pseudomonas aeruginosa [17]): 8 µg/mL (≈ 10.5 µM)
half-life [18]: 6.3 h
MIC (Micrococcus luteus): 0.0746 µM (≈ 0.0571 µg/mL)
MIC (Streptococcus pneumoniae [19]): 0.0187 µM (≈ 0.0143 µg/mL)
ED50 (Streptococcus pyogenes [20]): 8.8 mg/kg

SMILES: CCn1cc(C(=O)OCC2=C(C(=O)O)N3C(=O)[C@@H](NC(=O)/C(=N/OC)c4csc(N)n4)C3SC2)c(=O)c2cc3c(cc21)OCO3 (some centres not stated)
MIC (Staphylococcus aureus [13]): 4 µg/mL (≈ 6.09 µM)
MIC (Pseudomonas aeruginosa [21]): 16 µg/mL (≈ 24.4 µM)
MIC (Pseudomonas aeruginosa [17]): 128 µg/mL (≈ 195 µM)
MIC (Proteus vulgaris [22]): 0.25 µg/mL (≈ 0.381 µM)

MIC (Streptococcus pyogenes [23]): 0.063 µg/mL (≈ 0.109 µM)
MIC (Proteus mirabilis): 32 µg/mL (≈ 55.3 µM)
MIC (Staphylococcus aureus [24]): 0.5 µg/mL (≈ 0.864 µM)
MIC (Streptococcus pneumoniae [25]): < 0.008 µg/mL
SMILES: CCn1cc(C(=O)OCC2=C(C(=O)O)N3C(=O)[C@@H](NC(=O)COc4ccccc4)C3SC2)c(=O)c2ccc(C)nc21 (some centres not stated)

SMILES: CCn1cc(C(=O)OCC2=C(C(=O)O)N3C(=O)[C@@H](NC(=O)/C(=N/OC)c4csc(N)n4)C3SC2)c(=O)c2cc(F)c(N3CCN(C=O)CC3)cc21 (some centres not stated)
MIC (Proteus vulgaris [10]): 8 µg/mL (≈ 10.8 µM)
MIC (Staphylococcus aureus [13]): 8 µg/mL (≈ 10.8 µM)
MIC (Pseudomonas aeruginosa [21]): 32 µg/mL (≈ 43.1 µM)
MIC (Pseudomonas aeruginosa [17]): > 128 µg/mL

SMILES: CCn1cc(C(=O)O)c(=O)c2cc(F)c(-n3cccc3)cc21 [IRLOXACIN]
MIC (Enterobacter cloacae): 0.5 µg/mL (≈ 1.67 µM)
MIC (Staphylococcus aureus [26]): 0.125 µg/mL (≈ 0.416 µM)
MIC (Streptococcus pyogenes [23]): > 128 µg/mL
MIC (Proteus mirabilis): 64 µg/mL (≈ 213 µM)
MIC (Escherichia coli [27]): 1 µg/mL (≈ 3.33 µM)
MIC (Staphylococcus aureus [28]): 0.125 µg/mL (≈ 0.416 µM)
MIC (Citrobacter freundii): 64 µg/mL (≈ 213 µM)
MIC (Enterococcus faecalis): 2 µg/mL (≈ 6.66 µM)
MIC (Pseudomonas aeruginosa [29]): 64 µg/mL (≈ 213 µM)
MIC (Streptococcus pneumoniae [25]): 16 µg/mL (≈ 53.3 µM)
MIC (Serratia marcescens): 0.5 µg/mL (≈ 1.67 µM)
MIC (Staphylococcus aureus [30]): 0.125 µg/mL (≈ 0.416 µM)
MIC (Proteus vulgaris [31]): 0.5 µg/mL (≈ 1.67 µM)

SMILES: CCN1CCN(C(=O)NC(C(=O)N[C@@H]2C(=O)N3C(C(=O)O)=C(COC(=O)c4cn(CC)c5cc(N6CCSCC6)c(F)cc5c4=O)CSC23)c2ccccc2)C(=O)C1=O (some centres not stated)
MIC (Pseudomonas aeruginosa [32]): 64 µg/mL (≈ 75.3 µM)
MIC (Pseudomonas aeruginosa [8]): 32 µg/mL (≈ 37.7 µM)
MIC (Proteus vulgaris [10]): 64 µg/mL (≈ 75.3 µM)
MIC (Streptococcus pneumoniae [12]): 0.125 µg/mL (≈ 0.147 µM)
MIC (Staphylococcus aureus [13]): 1 µg/mL (≈ 1.18 µM)
MIC (Streptococcus pyogenes [16]): 0.016 µg/mL (≈ 0.0188 µM)
